# According to ChEMBL document CHEMBL4014339, “Discovery of 1,4-Benzodiazepine-2,5-dione (BZD) Derivatives as Dual Nucleotide Binding Oligomerization Domain Containing 1/2 (NOD1/NOD2) Antagonists Sensitizing Paclitaxel (PTX) To Suppress Lewis Lung Carcinoma (LLC) Growth in Vivo” (J Med Chem, 2017):
# Target: T1, Nucleotide-binding oligomerization domain-containing protein 1 (Homo sapiens) (UniProt Q9Y239)
# T1 sequence (whole entry): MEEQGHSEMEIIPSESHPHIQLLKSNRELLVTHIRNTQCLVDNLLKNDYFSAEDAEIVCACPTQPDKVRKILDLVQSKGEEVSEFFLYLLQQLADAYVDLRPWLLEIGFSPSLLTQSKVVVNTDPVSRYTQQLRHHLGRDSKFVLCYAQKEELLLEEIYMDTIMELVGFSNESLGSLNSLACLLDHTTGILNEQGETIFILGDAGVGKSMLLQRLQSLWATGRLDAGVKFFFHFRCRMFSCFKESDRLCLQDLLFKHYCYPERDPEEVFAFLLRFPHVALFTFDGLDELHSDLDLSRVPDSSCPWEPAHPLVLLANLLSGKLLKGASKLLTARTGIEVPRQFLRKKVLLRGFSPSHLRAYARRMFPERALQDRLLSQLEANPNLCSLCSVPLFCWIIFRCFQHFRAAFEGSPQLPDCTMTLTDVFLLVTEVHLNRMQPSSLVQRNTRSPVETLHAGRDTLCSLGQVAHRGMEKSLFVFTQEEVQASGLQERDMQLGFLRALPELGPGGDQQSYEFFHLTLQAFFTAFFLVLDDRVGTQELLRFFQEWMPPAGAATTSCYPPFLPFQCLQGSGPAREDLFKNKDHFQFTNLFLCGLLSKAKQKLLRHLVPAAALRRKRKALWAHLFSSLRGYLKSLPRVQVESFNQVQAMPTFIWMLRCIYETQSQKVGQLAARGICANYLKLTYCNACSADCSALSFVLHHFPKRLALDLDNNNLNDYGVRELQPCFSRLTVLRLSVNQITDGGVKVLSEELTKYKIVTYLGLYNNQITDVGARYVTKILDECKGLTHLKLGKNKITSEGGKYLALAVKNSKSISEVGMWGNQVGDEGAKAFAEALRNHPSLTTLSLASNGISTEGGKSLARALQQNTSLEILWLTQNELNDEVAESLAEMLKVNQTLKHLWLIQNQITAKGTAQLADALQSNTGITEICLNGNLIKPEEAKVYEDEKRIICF
# Test: Antagonist activity at human NOD1 expressed in HEK-Blue cells assessed as inhibition of C12-iE-DAP-stimulated cell activation at 10 uM preincubated for 3 hrs followed by C12-iE-DAP addition measured after 20 hrs by SEAP reporter gene assay
# Format: cell-based
# In short: (§1)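 HEK-Blue hNOD1 or hNOD2 cells preincubated with compound 3 h, then stimulated 20 h with C12-iE-DAP 50 ng/mL (NOD1) or MDP 100 ng/mL (NOD2); SEAP in supernatant quantified. Primary screen at 10 μM, hits repeated in triplicate; IC50 from dose-response, mean ± SD (n = 3), only for compounds reaching ≥50% inhibition at the screening concentration.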
row,SMILES,inhibition [%]
1,CN(C)c1cccc(Oc2cc3c(cc2NC(=O)COCc2ccccc2)NC(=O)[C@@H](CCC(=O)N2CCCCC2)NC3=O)c1,86.7
2,CN(C)c1cccc(Oc2cc3c(cc2NC(=O)COCc2ccccc2)NC(=O)[C@@H](CCC(=O)N2CCCC2)NC3=O)c1,82
3,CCCNC(=O)CC[C@H]1NC(=O)c2cc(Oc3cccc(N(C)C)c3)c(NC(=O)COCc3ccc(Cl)cc3)cc2NC1=O,47.6
4,COC(=O)CC[C@H]1NC(=O)c2cc(Oc3cc(Cl)c(Cl)c(N(C)C)c3Cl)c(NC(=O)COCc3ccccc3)cc2NC1=O,65.3
5,COC(=O)CC[C@H]1NC(=O)c2cc(Oc3cccc(N4CCCC4)c3)c(NC(=O)COCc3ccc(Cl)cc3)cc2NC1=O,86.6
6,CCCCCCCCCCCCCCCCNC(=O)CC[C@H]1NC(=O)c2cc(Oc3cccc(N(C)C)c3)c(NC(=O)COCc3ccccc3)cc2NC1=O,27.5
7,CN(C)C(=O)CC[C@H]1NC(=O)c2cc(Oc3cccc(N(C)C)c3)c(NC(=O)COCc3ccccc3)cc2NC1=O,68
8,COC(=O)CC[C@H]1NC(=O)c2cc(Oc3cccc(N(C)C)c3Cl)c(NC(=O)COCc3ccc(Cl)cc3)cc2NC1=O,0.08
9,COC(=O)CC[C@H]1NC(=O)c2cc(Oc3cccc(N(C)C)c3)c(NC(=O)COCc3ccc(F)cc3Cl)cc2NC1=O,38.6
10,COC(=O)CC[C@H]1NC(=O)c2cc(Oc3cccc(N(C)C)c3)c(NC(=O)COCc3ccc(OC)cc3)cc2NC1=O,21.6
11,COC(=O)CC[C@H]1NC(=O)c2cc(Oc3cccc(N(C)C)c3Cl)c(NC(=O)COCc3ccccc3)cc2NC1=O,44.2
12,CCCCCCCCCCCCNC(=O)CC[C@H]1NC(=O)c2cc(Oc3cccc(N(C)C)c3)c(NC(=O)COCc3ccccc3)cc2NC1=O,48.2

# Target: T1, Nucleotide-binding oligomerization domain-containing protein 1 (Homo sapiens)
# Test: Antagonist activity at human NOD1 expressed in HEK-blue cells assessed as inhibition of C12-iE-DAP-stimulated cell activation at 5 uM preincubated for 3 hrs followed by C12-iE-DAP addition measured after 20 hrs by SEAP reporter gene assay
# Format: cell-based
row,SMILES,inhibition [%]
1,CN(C)c1cccc(Oc2cc3c(cc2NC(=O)COCc2ccccc2)NC(=O)[C@@H](CCC(=O)N2CCCCC2)NC3=O)c1,82.8
2,CN(C)c1cccc(Oc2cc3c(cc2NC(=O)COCc2ccccc2)NC(=O)[C@@H](CCC(=O)N2CCCC2)NC3=O)c1,73.2
3,CCCNC(=O)CC[C@H]1NC(=O)c2cc(Oc3cccc(N(C)C)c3)c(NC(=O)COCc3ccc(Cl)cc3)cc2NC1=O,52.9
4,COC(=O)CC[C@H]1NC(=O)c2cc(Oc3cc(Cl)c(Cl)c(N(C)C)c3Cl)c(NC(=O)COCc3ccccc3)cc2NC1=O,79.8
5,COC(=O)CC[C@H]1NC(=O)c2cc(Oc3cccc(N4CCCC4)c3)c(NC(=O)COCc3ccc(Cl)cc3)cc2NC1=O,80.9
6,CCCCCCCCCCCCCCCCNC(=O)CC[C@H]1NC(=O)c2cc(Oc3cccc(N(C)C)c3)c(NC(=O)COCc3ccccc3)cc2NC1=O,10.6
7,CN(C)C(=O)CC[C@H]1NC(=O)c2cc(Oc3cccc(N(C)C)c3)c(NC(=O)COCc3ccccc3)cc2NC1=O,43.1
8,COC(=O)CC[C@H]1NC(=O)c2cc(Oc3cccc(N(C)C)c3Cl)c(NC(=O)COCc3ccc(Cl)cc3)cc2NC1=O,21.9
9,COC(=O)CC[C@H]1NC(=O)c2cc(Oc3cccc(N(C)C)c3)c(NC(=O)COCc3ccc(F)cc3Cl)cc2NC1=O,20.1
10,COC(=O)CC[C@H]1NC(=O)c2cc(Oc3cccc(N(C)C)c3)c(NC(=O)COCc3ccc(OC)cc3)cc2NC1=O,8.57
11,COC(=O)CC[C@H]1NC(=O)c2cc(Oc3cccc(N(C)C)c3Cl)c(NC(=O)COCc3ccccc3)cc2NC1=O,55.8
12,CCCCCCCCCCCCNC(=O)CC[C@H]1NC(=O)c2cc(Oc3cccc(N(C)C)c3)c(NC(=O)COCc3ccccc3)cc2NC1=O,37.1

# Target: T2, Nucleotide-binding oligomerization domain-containing protein 1 (Homo sapiens, UniProt Q9Y239)
# T2 sequence (Q9Y239 whole entry): T1 sequence (whole entry)
# Test: Antagonist activity at human NOD1 expressed in HEK-blue cells assessed as inhibition of C12-iE-DAP-stimulated cell activation preincubated for 3 hrs followed by C12-iE-DAP addition measured after 20 hrs by SEAP reporter gene assay
# Format: cell-based
# In short: as §1
row,SMILES,IC50 [nM]
1,CN(C)c1cccc(Oc2cc3c(cc2NC(=O)COCc2ccccc2)NC(=O)[C@@H](CCC(=O)N2CCCCC2)NC3=O)c1,1110
2,CN(C)c1cccc(Oc2cc3c(cc2NC(=O)COCc2ccccc2)NC(=O)[C@@H](CCC(=O)N2CCCC2)NC3=O)c1,2370
3,COC(=O)CC[C@H]1NC(=O)c2cc(Oc3cc(Cl)c(Cl)c(N(C)C)c3Cl)c(NC(=O)COCc3ccccc3)cc2NC1=O,1330
4,COC(=O)CC[C@H]1NC(=O)c2cc(Oc3cccc(N4CCCC4)c3)c(NC(=O)COCc3ccc(Cl)cc3)cc2NC1=O,1390
5,CN(C)C(=O)CC[C@H]1NC(=O)c2cc(Oc3cccc(N(C)C)c3)c(NC(=O)COCc3ccccc3)cc2NC1=O,4950

# Target: T3, Nucleotide-binding oligomerization domain-containing protein 2 (Homo sapiens, UniProt Q9HC29)
# T3 sequence (Q9HC29 whole entry, the tested form may be a part): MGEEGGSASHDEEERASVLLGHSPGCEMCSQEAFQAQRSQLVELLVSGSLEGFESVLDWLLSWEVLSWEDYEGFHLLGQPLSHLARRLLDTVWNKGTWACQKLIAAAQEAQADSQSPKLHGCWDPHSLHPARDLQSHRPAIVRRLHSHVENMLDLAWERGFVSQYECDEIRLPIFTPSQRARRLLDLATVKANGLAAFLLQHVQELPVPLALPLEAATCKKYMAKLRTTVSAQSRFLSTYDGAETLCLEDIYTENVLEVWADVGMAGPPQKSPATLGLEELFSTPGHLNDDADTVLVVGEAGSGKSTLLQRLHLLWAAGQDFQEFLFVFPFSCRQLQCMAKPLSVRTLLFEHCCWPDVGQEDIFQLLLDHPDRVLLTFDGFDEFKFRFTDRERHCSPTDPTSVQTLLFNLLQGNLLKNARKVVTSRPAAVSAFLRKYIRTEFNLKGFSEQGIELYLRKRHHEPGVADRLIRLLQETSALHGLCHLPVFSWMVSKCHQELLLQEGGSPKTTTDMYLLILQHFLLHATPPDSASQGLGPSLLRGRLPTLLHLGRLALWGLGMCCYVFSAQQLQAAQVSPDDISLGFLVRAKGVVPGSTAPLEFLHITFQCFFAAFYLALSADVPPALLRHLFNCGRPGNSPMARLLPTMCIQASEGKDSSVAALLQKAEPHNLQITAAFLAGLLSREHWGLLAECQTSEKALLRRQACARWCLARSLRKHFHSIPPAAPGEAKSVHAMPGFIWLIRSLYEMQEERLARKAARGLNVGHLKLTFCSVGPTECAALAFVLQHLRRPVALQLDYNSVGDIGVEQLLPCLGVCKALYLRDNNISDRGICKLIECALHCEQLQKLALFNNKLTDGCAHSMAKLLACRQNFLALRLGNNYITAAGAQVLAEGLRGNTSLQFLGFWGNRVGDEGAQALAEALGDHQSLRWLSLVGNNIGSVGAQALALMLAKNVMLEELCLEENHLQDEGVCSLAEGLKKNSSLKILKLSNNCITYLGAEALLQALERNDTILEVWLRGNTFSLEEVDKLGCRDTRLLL
# Test: Antagonist activity at human NOD2 expressed in HEK-Blue cells assessed as inhibition of MDP-stimulated cell activation at 10 uM preincubated for 3 hrs followed by MDP addition measured after 20 hrs by SEAP reporter gene assay
# Format: cell-based
# In short: as §1
row,SMILES,inhibition [%]
1,CN(C)c1cccc(Oc2cc3c(cc2NC(=O)COCc2ccccc2)NC(=O)[C@@H](CCC(=O)N2CCCCC2)NC3=O)c1,80.6
2,CN(C)c1cccc(Oc2cc3c(cc2NC(=O)COCc2ccccc2)NC(=O)[C@@H](CCC(=O)N2CCCC2)NC3=O)c1,75.6
3,CCCNC(=O)CC[C@H]1NC(=O)c2cc(Oc3cccc(N(C)C)c3)c(NC(=O)COCc3ccc(Cl)cc3)cc2NC1=O,44.6
4,COC(=O)CC[C@H]1NC(=O)c2cc(Oc3cc(Cl)c(Cl)c(N(C)C)c3Cl)c(NC(=O)COCc3ccccc3)cc2NC1=O,34
5,COC(=O)CC[C@H]1NC(=O)c2cc(Oc3cccc(N4CCCC4)c3)c(NC(=O)COCc3ccc(Cl)cc3)cc2NC1=O,94
6,CCCCCCCCCCCCCCCCNC(=O)CC[C@H]1NC(=O)c2cc(Oc3cccc(N(C)C)c3)c(NC(=O)COCc3ccccc3)cc2NC1=O,-7.1
7,CN(C)C(=O)CC[C@H]1NC(=O)c2cc(Oc3cccc(N(C)C)c3)c(NC(=O)COCc3ccccc3)cc2NC1=O,35.5
8,COC(=O)CC[C@H]1NC(=O)c2cc(Oc3cccc(N(C)C)c3Cl)c(NC(=O)COCc3ccc(Cl)cc3)cc2NC1=O,15.7
9,COC(=O)CC[C@H]1NC(=O)c2cc(Oc3cccc(N(C)C)c3)c(NC(=O)COCc3ccc(F)cc3Cl)cc2NC1=O,13.5
10,COC(=O)CC[C@H]1NC(=O)c2cc(Oc3cccc(N(C)C)c3)c(NC(=O)COCc3ccc(OC)cc3)cc2NC1=O,56.5
11,COC(=O)CC[C@H]1NC(=O)c2cc(Oc3cccc(N(C)C)c3Cl)c(NC(=O)COCc3ccccc3)cc2NC1=O,46
12,CCCCCCCCCCCCNC(=O)CC[C@H]1NC(=O)c2cc(Oc3cccc(N(C)C)c3)c(NC(=O)COCc3ccccc3)cc2NC1=O,23.1

# Target: T3, Nucleotide-binding oligomerization domain-containing protein 2
# Test: Antagonist activity at human NOD2 expressed in HEK-Blue cells assessed as inhibition of MDP-stimulated cell activation at 5 uM preincubated for 3 hrs followed by MDP addition measured after 20 hrs by SEAP reporter gene assay
# Format: cell-based
row,SMILES,inhibition [%]
1,CN(C)c1cccc(Oc2cc3c(cc2NC(=O)COCc2ccccc2)NC(=O)[C@@H](CCC(=O)N2CCCCC2)NC3=O)c1,63.3
2,CN(C)c1cccc(Oc2cc3c(cc2NC(=O)COCc2ccccc2)NC(=O)[C@@H](CCC(=O)N2CCCC2)NC3=O)c1,58.2
3,CCCNC(=O)CC[C@H]1NC(=O)c2cc(Oc3cccc(N(C)C)c3)c(NC(=O)COCc3ccc(Cl)cc3)cc2NC1=O,37.6
4,COC(=O)CC[C@H]1NC(=O)c2cc(Oc3cc(Cl)c(Cl)c(N(C)C)c3Cl)c(NC(=O)COCc3ccccc3)cc2NC1=O,55.9
5,COC(=O)CC[C@H]1NC(=O)c2cc(Oc3cccc(N4CCCC4)c3)c(NC(=O)COCc3ccc(Cl)cc3)cc2NC1=O,86
6,CCCCCCCCCCCCCCCCNC(=O)CC[C@H]1NC(=O)c2cc(Oc3cccc(N(C)C)c3)c(NC(=O)COCc3ccccc3)cc2NC1=O,-4.77
7,CN(C)C(=O)CC[C@H]1NC(=O)c2cc(Oc3cccc(N(C)C)c3)c(NC(=O)COCc3ccccc3)cc2NC1=O,31
8,COC(=O)CC[C@H]1NC(=O)c2cc(Oc3cccc(N(C)C)c3Cl)c(NC(=O)COCc3ccc(Cl)cc3)cc2NC1=O,15.7
9,COC(=O)CC[C@H]1NC(=O)c2cc(Oc3cccc(N(C)C)c3)c(NC(=O)COCc3ccc(F)cc3Cl)cc2NC1=O,12.8
10,COC(=O)CC[C@H]1NC(=O)c2cc(Oc3cccc(N(C)C)c3)c(NC(=O)COCc3ccc(OC)cc3)cc2NC1=O,34.1
11,COC(=O)CC[C@H]1NC(=O)c2cc(Oc3cccc(N(C)C)c3Cl)c(NC(=O)COCc3ccccc3)cc2NC1=O,44.6
12,CCCCCCCCCCCCNC(=O)CC[C@H]1NC(=O)c2cc(Oc3cccc(N(C)C)c3)c(NC(=O)COCc3ccccc3)cc2NC1=O,29.1

# Target: T3, Nucleotide-binding oligomerization domain-containing protein 2
# Test: Antagonist activity at human NOD2 expressed in HEK-Blue cells assessed as inhibition of MDP-stimulated cell activation preincubated for 3 hrs followed by MDP addition measured after 20 hrs by SEAP reporter gene assay
# Format: cell-based
# In short: as §1
row,SMILES,IC50 [nM]
1,CN(C)c1cccc(Oc2cc3c(cc2NC(=O)COCc2ccccc2)NC(=O)[C@@H](CCC(=O)N2CCCCC2)NC3=O)c1,2990
2,CN(C)c1cccc(Oc2cc3c(cc2NC(=O)COCc2ccccc2)NC(=O)[C@@H](CCC(=O)N2CCCC2)NC3=O)c1,3790
3,COC(=O)CC[C@H]1NC(=O)c2cc(Oc3cc(Cl)c(Cl)c(N(C)C)c3Cl)c(NC(=O)COCc3ccccc3)cc2NC1=O,3780
4,COC(=O)CC[C@H]1NC(=O)c2cc(Oc3cccc(N4CCCC4)c3)c(NC(=O)COCc3ccc(Cl)cc3)cc2NC1=O,1500
5,COC(=O)CC[C@H]1NC(=O)c2cc(Oc3cccc(N(C)C)c3)c(NC(=O)COCc3ccc(OC)cc3)cc2NC1=O,9510
